Results: ChEMBL document CHEMBL4431302, “Vobatensines A-F, Cytotoxic Iboga-Vobasine Bisindoles from Tabernaemontana corymbosa” (J Nat Prod, 2016)

Assays:
KB/VJ300 [1] = assay: Growth inhibition of human KB/VJ300 cells after 72 hrs by MTT assay; type: functional, cell-based; conditions: KB/VJ300, 72 h
Procedure, shortened: (§1)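 Cytotoxicity run by a previously reported procedure, with vincristine and cisplatin as positive controls.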

HT-29 = assay: Growth inhibition of human HT-29 cells after 72 hrs by MTT assay; type: functional, cell-based; conditions: HT-29, 72 h; procedure, shortened: as §1
LNCaP = assay: Growth inhibition of human LNCAP cells after 72 hrs by MTT assay; type: functional, cell-based; procedure, shortened: as §1
HCT-116 = assay: Growth inhibition of human HCT116 cells after 72 hrs by MTT assay; type: functional, cell-based; conditions: HCT-116, 72 h; procedure, shortened: as §1
PC-3 = assay: Growth inhibition of human PC3 cells after 72 hrs by MTT assay; type: functional, cell-based; conditions: PC-3, 72 h; procedure, shortened: as §1
[2] = Growth inhibition of human KB/S cells after 72 hrs by MTT assay; type: functional; procedure, shortened: as §1
KB/VJ300 [3] = assay: Growth inhibition of human KB/VJ300 cells after 72 hrs in presence of vincristine by MTT assay; type: functional, cell-based; conditions: KB/VJ300, 72 h
Procedure, shortened: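 Vincristine-resistant KB/VJ300 cells were exposed to test compound together with vincristine at 0.1 μg/mL, a multidrug-resistance reversal set-up. Cytotoxicity was run by a previously reported procedure, with vincristine and cisplatin as positive controls.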

MDA-MB-231 = assay: Growth inhibition of human MDA-MB-231 cells after 72 hrs by MTT assay; type: functional, cell-based; conditions: MDA-MB-231, 72 h; procedure, shortened: as §1
A549 = assay: Growth inhibition of human A549 cells after 72 hrs by MTT assay; type: functional, cell-based; conditions: A549, 72 h; procedure, shortened: as §1
MCF7 = assay: Growth inhibition of human MCF7 cells after 72 hrs by MTT assay; type: functional, cell-based; conditions: MCF7, 72 h; procedure, shortened: as §1

Row | Compound | IC50 (KB/VJ300 [1]) | IC50 (HT-29) | IC50 (LNCaP) | IC50 (HCT-116) | IC50 (PC-3) | IC50 (KB/VJ300 [3]) | IC50 (MDA-MB-231) | IC50 (A549) | IC50 (MCF7) | IC50 [2]
1 | C/C=C1/CN(C)[C@H]2Cc3c([nH]c4ccccc34)[C@@H](c3cc4[nH]c5c(c4cc3OC)CCN3C[C@H]4C[C@H](CC)[C@H]3[C@H]5C4)C[C@H]1[C@@H]2C(=O)OC | 5 µM | 0.93 µM | > 10 µM | 1.6 µM | 2.8 µM | 7 µM | 2.5 µM | 6.8 µM | 6 µM | 5.3 µM
2 | C/C=C1/CN(C)[C@H]2Cc3c([nH]c4ccccc34)[C@@H](c3cc4c(cc3OC)C(=O)[C@@]3(CCN5C[C@H]6C[C@H](CC)[C@H]5[C@H]3C6)N4)C[C@H]1[C@@H]2C(=O)OC | 9.1 µM | 2.9 µM | 10 µM | 7.1 µM | 8.8 µM | 3.3 µM | 7.7 µM | 9.1 µM | 9.4 µM | 8.3 µM
3 | C/C=C1/CN(C)[C@H]2Cc3c([nH]c4ccccc34)[C@@H](c3c(OC)ccc4[nH]c5c(c34)CCN3C[C@H]4C[C@H](CC)[C@H]3[C@H]5C4)C[C@H]1[C@@H]2C(=O)OC | 10 to 30 µM | 1.9 µM | > 10 µM | 7.4 µM | 7.7 µM | 9 to 9.6 µM | 4.6 µM | > 10 µM | > 10 µM | > 10 µM
4 | CC[C@@H]1CN(C)[C@H]2Cc3c([nH]c4ccccc34)[C@@H](c3cc4c(cc3OC)C(=O)[C@@]3(CCN5C[C@H]6C[C@H](CC)[C@H]5[C@H]3C6)N4)C[C@H]1[C@@H]2C(=O)OC | > 10 µM | 1.8 µM | > 10 µM | 7.8 µM | 8.1 µM | 5.1 µM | 3.3 µM | 8.4 µM | 7.5 µM | > 10 µM
5 | C/C=C1/CN(C)[C@H]2Cc3c([nH]c4ccccc34)[C@@H](c3cc4c(cc3OC)[C@@]3(O)CCN5C[C@H]6C[C@H](CC)[C@H]5[C@@H](C6)C3=N4)C[C@H]1[C@@H]2C(=O)OC | 10 to 30 µM | 7.2 µM | > 10 µM | 9.7 µM | 5.6 µM | 9 to 9.2 µM | > 10 µM | > 10 µM | > 10 µM | > 10 µM
6 | C/C=C1/CN2CC[C@]34C(=C(C=O)C1C[C@H]23)Nc1cc([C@H]2C[C@@H]3/C(=C\C)CN(C)[C@@H](Cc5c2[nH]c2ccccc52)[C@H]3C(=O)OC)ccc14 | > 10 µM | 1.3 µM | > 10 µM | 6.7 µM | 5.4 µM | > 10 µM | 4.5 µM | 9.2 µM | 8.6 µM | > 10 µM
7 | COc1ccc(CCN(C)CCCC(C#N)(c2ccc(OC)c(OC)c2)C(C)C)cc1OC (stereo not given) [VERAPAMIL] | > 10 µM |  |  |  |  | 4.6 µM |  |  |  | > 10 µM

More lines, in order of falling IC50 (KB/VJ300 [1]), values ahead:

Row | IC50 (KB/VJ300 [1]) | IC50 (HT-29) | IC50 (LNCaP) | IC50 (HCT-116) | IC50 (PC-3) | IC50 (KB/VJ300 [3]) | IC50 (MDA-MB-231) | IC50 (A549) | IC50 (MCF7) | Compound | IC50 [2]
8 | 8.3 µM | 0.92 µM | > 10 µM | 2.9 µM | 3.5 µM | 9.3 µM | 2.8 µM | > 10 µM | 3.4 µM | CC[C@@H]1CN(C)[C@H]2Cc3c([nH]c4ccccc34)[C@@H](c3cc4[nH]c5c(c4cc3OC)CCN3C[C@H]4C[C@H](CC)[C@H]3[C@H]5C4)C[C@H]1[C@@H]2C(=O)OC | 8 µM
9 | 8.1 µM | 2.4 µM | > 10 µM | 3.5 µM | 6.9 µM | 8.6 µM | 3.6 µM | 9.6 µM | 9.3 µM | CC[C@@H]1CN(C)[C@H]2Cc3c([nH]c4ccccc34)[C@@H](c3cc4[nH]c5c(c4cc3OC)CCN3C[C@H]4C[C@H]([C@@H](C)O)[C@H]3[C@H]5C4)C[C@H]1[C@@H]2C(=O)OC | 8 µM
10 | 7.2 µM | 1.2 µM | > 10 µM | 3 µM | 5.7 µM | > 10 µM | 3.9 µM | 9.7 µM | 8.8 µM | C/C=C1/CN(C)[C@H]2Cc3c([nH]c4ccccc34)[C@@H](c3cc4[nH]c5c(c4cc3OC)CCN3C[C@H]4C[C@H]([C@@H](C)O)[C@H]3[C@H]5C4)C[C@H]1[C@@H]2C(=O)OC | 8.2 µM
11 | 6.6 µM |  |  |  |  |  |  |  |  | CC[C@]1(O)C[C@H]2CN(CCc3c([nH]c4ccccc34)[C@@](C(=O)OC)(c3cc4c(cc3OC)N(C=O)[C@H]3[C@@](O)(C(=O)OC)[C@H](OC(C)=O)[C@]5(CC)C=CCN6CC[C@]43[C@@H]65)C2)C1 [VINCRISTINE] | 0.0024 µM
